Measured values from paper PMC8462008 (Bioorganic & medicinal chemistry, 2021).
“Also recorded” adds a separate entry of the source.

Columns and labels:
[1] = tested on: RSV-induced cytokines/chemokines; test: RSV-induced cytokine/chemokine induction in SAECs; type: cell-based, human; details: 10 μM, 4 h posttreatment, RSV MOI 5, SAECs supernatant
In short: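 Primary human small airway epithelial cells from normal distal lung were infected with RSV long strain at MOI 5. Virus was removed at 2 h and cells were treated with 10 μM test compound. Supernatants were collected at 4 h post-treatment and assayed with a multiplex human cytokine/chemokine bead kit (Bio-Plex) per kit instructions. Run at least twice; means ± SE.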

IRF3 [2] = test: IRF3 luciferase reporter assay in RSV-infected A549 cells; type: cell-based, human; details: 10 μM
In short: (§1)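 A549 cells transfected in triplicate (FuGene 6) with luciferase plasmids carrying NF-κB binding sites (NF-κB-Luc) or the IRF-3 site (PRDIII-I-Luc, IRF-3-Luc). At 20 h post-transfection, cells were infected with RSV long strain, either MOI 1 with 2 h adsorption then virus removed and 10 μM test compound for 15 h, or MOI 5 with 4 h treatment. Cells were lysed for luciferase. Run at least twice; means ± SE.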

NF-κB [3] = test: NF-κB luciferase reporter assay in RSV-infected A549 cells; type: cell-based, human; details: 10 μM
In short: as §1

IRF-3 = test: Poly I:C-activated IRF-3 luciferase reporter in HEK-293 cells; type: cell-based, human; details: 4 h post-treatment
In short: (§2)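 HEK-293 cells were transiently transfected with IRF-3 (Poly I:C line) or NF-κB (Poly I:C and TNF-α lines) luciferase reporter plasmids. At 15 h post-transfection, cells were stimulated by transfection with Poly I:C or by 10 ng/ml TNF-α and treated with test compound. Luciferase activity was read at 4 h post-treatment. Run at least twice; means ± SE.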

NF-κB [4] = test: TNF-α-induced NF-κB luciferase reporter in HEK-293 cells; type: cell-based, human; details: 10 ng/ml TNF-α, 4 h post-treatment
In short: as §2

IRF3 [5] = test: RSV-induced IRF3 phosphorylation and nuclear translocation in A549 cells; type: cell-based, human; details: 10 μM; for IRF-3 total protein level in the cell: cell lysates at 4 h or 15 h of infection
In short: (§3)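 A549 cells, mock or RSV-infected, were treated with 10 μM test compound, either MOI 5 for 4 h or MOI 1 for 15 h. Nuclear extracts were blotted for IRF-3, phospho-IRF3 Ser396, p65, and phospho-p65 Ser276 and Ser536. Total IRF-3 and p65 were measured in whole-cell lysates at 4 h and 15 h. Blots used SDS-PAGE, PVDF and 5% milk block; β-actin was the loading control.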

RSV = RSV genome copies in infected A549 cells by RT-qPCR; type: cell-based, respiratory syncytial virus (RSV long strain); details: 10 μM, RSV MOI 1, A549
In short: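 RSV long strain was grown in HEp-2 cells at 37 °C and purified on a sucrose gradient. A549 cells were infected at MOI 1, then treated with 10 μM test compound for 6, 15 or 24 h. Intracellular RSV genome copies were quantified by RT-qPCR at each time point after treatment.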

[6] = tested on: RSV viral proteins (P, M, N, F); test: RSV viral protein expression in A549 cells by western blot; type: cell-based, respiratory syncytial virus (RSV long strain); details: 10 μM; for RSV protein expression: 4 h, RSV MOI 5, A549, versus control cells; for expression of viral P, M, N and F proteins: 15 h posttreatment, RSV MOI 1, A549
In short: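 A549 cells were infected with RSV long strain, either MOI 1 then 10 μM test compound for 15 h, or MOI 5 then 10 μM for 4 h. Total lysates were resolved by SDS-PAGE and transferred to PVDF. Membranes were blocked in 5% milk/TBS-Tween 20 and probed with biotin-conjugated polyclonal goat anti-RSV or anti-F antibody; β-actin was the loading control.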

p65 = test: RSV-induced p65 phosphorylation and nuclear translocation in A549 cells; type: cell-based, human; details: 10 μM; for p65 total protein level in the cell: cell lysates at 4 h or 15 h of infection
In short: as §3

NF-κB [7] = test: Poly I:C-induced NF-κB luciferase reporter in HEK-293 cells; type: cell-based, human; details: 4 h post-treatment
In short: as §2

A549 cells = test: LDH release cytotoxicity assay; type: cell-based, human; details: 10 μM, 15 h
In short: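 A549 cells were seeded at 1.5 × 10^4 cells/well for 24 h. The whole medium was then replaced with fresh medium containing 10 μM test compound and 2% FBS; DMSO served as vehicle control. At 15 h, cells were harvested for luminescent LDH-release assay (LDH-Glo kit). Three biological replicates.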

[8] = 4 h posttreatment, RSV MOI 5, A549
[9] = 15 h posttreatment, RSV MOI 1, A549
[10] = 4 h posttreatment, RSV MOI 5, nuclear extracts
[11] = 15 h posttreatment, RSV MOI 1, nuclear extracts

SMILES	RSV-induced IRF3 activation (luciferase reporter) (IRF3 [2]; [8])	RSV-induced IRF3 activation (luciferase reporter) (IRF3 [2]; [9])	RSV-induced NF-κB activation (luciferase reporter) (NF-κB [3]; [8])	RSV-induced NF-κB activation (luciferase reporter) (NF-κB [3]; [9])	RSV-induced IL-6 [1]	RSV-induced MIP-1α [1]	RSV-induced TNF-α [1]	viral genome copies (RSV; 15 h posttreatment)	viral genome copies (RSV; 24 h posttreatment)	further results
CCCNc1ccc(NC(=O)c2cc(Cl)ccc2O)c(Cl)c1 [Compound 11]	significantly inhibited	dramatically suppressed	significantly inhibited	dramatically suppressed						RSV-induced MIP-1β [1]: capable to inhibit
CC(C)Nc1ccc(NC(=O)c2cc(Cl)ccc2O)c(Cl)c1 [Compound 12]	significantly inhibited	dramatically suppressed	significantly inhibited	dramatically suppressed	no suppression	no suppression	no suppression			
CC1(Nc2ccc(NC(=O)c3cc(Cl)ccc3O)c(Cl)c2)CCCCC1 [Compound 15, 5-Chloro-N-(2-chloro-4-((1-methylcyclohexyl)amino)phenyl)-2-hydroxybenzamide]	significantly inhibited	suppressed	significantly inhibited	no effect; also recorded: failed to inhibit	could inhibit		able to inhibit	significantly decreased	significantly decreased	Poly I:C-activated IRF-3 (luciferase reporter) (IRF-3): suppressed; RSV-induced MIP-1β [1]: capable to inhibit; RSV-induced cytokines/chemokines (all tested immune mediators) [1]: inhibited the induction of all tested immune mediators; TNF-α-activated NF-κB (luciferase reporter) (NF-κB [4]): not impacted; nuclear translocation of IRF3 (IRF3 [5]; 4 h posttreatment, RSV MOI 5): significantly decreased; RSV-induced IRF3 phosphorylation at Ser396 (IRF3 [5]; [10]): significantly decreased; nuclear translocation of IRF3 (IRF3 [5]; 15 h posttreatment, RSV MOI 1): significantly decreased; RSV-induced IRF3 phosphorylation at Ser396 (IRF3 [5]; [11]): significantly decreased; IRF-3 total protein level in the cell (IRF3 [5]): undetectable or minimal impact; RSV protein expression [6]: comparable; expression of viral P, M, N and F proteins [6]: decreased; RSV-induced p65 Ser276 phosphorylation (p65; 4 h posttreatment, RSV MOI 5): not affected; RSV-induced p65 Ser536 phosphorylation (p65; 4 h posttreatment, RSV MOI 5): suppressed; nuclear translocation of p65 (p65; 4 h posttreatment, RSV MOI 5): suppressed; RSV-induced p65 Ser276 phosphorylation (p65; 15 h posttreatment, RSV MOI 1): no effect; RSV-induced p65 Ser536 phosphorylation (p65; 15 h posttreatment, RSV MOI 1): impaired; nuclear translocation of p65 (p65; 15 h posttreatment, RSV MOI 1): decreased; p65 total protein level in the cell (p65): undetectable or minimal impact; Poly I:C-induced NF-κB activation (luciferase reporter) (NF-κB [7]): only impacted by compound 22, not 15
O=C(Nc1ccc(NCc2cccnc2)cc1Cl)c1cc(Cl)ccc1O [Compound 19, 5-Chloro-N-(2-chloro-4-((pyridin-3-ylmethyl)amino)phenyl)-2-hydroxybenzamide]	no suppression	no effect	no suppression	no effect						RSV-induced cytokines/chemokines (all tested immune mediators) [1]: did not show any inhibitory effect
O=C(Nc1ccc(NCc2ccco2)cc1Cl)c1cc(Cl)ccc1O [Compound 22, 5-Chloro-N-(2-chloro-4-((furan-2-ylmethyl)amino)phenyl)-2-hydroxybenzamide]	significantly inhibited	dramatically suppressed	significantly inhibited	dramatically suppressed	no suppression; also recorded: enhanced	no suppression	no suppression	significantly decreased	significantly decreased	Poly I:C-activated IRF-3 (luciferase reporter) (IRF-3): suppressed; nuclear translocation of IRF3 (IRF3 [5]; 4 h posttreatment, RSV MOI 5): significantly decreased; RSV-induced IRF3 phosphorylation at Ser396 (IRF3 [5]; [10]): significantly decreased; nuclear translocation of IRF3 (IRF3 [5]; 15 h posttreatment, RSV MOI 1): significantly decreased; RSV-induced IRF3 phosphorylation at Ser396 (IRF3 [5]; [11]): significantly decreased; IRF-3 total protein level in the cell (IRF3 [5]): undetectable or minimal impact; RSV protein expression [6]: comparable; expression of viral P, M, N and F proteins [6]: decreased; RSV-induced p65 Ser276 phosphorylation (p65; 4 h posttreatment, RSV MOI 5): not affected; RSV-induced p65 Ser536 phosphorylation (p65; 4 h posttreatment, RSV MOI 5): suppressed; nuclear translocation of p65 (p65; 4 h posttreatment, RSV MOI 5): suppressed; RSV-induced p65 Ser276 phosphorylation (p65; 15 h posttreatment, RSV MOI 1): robustly suppressed; RSV-induced p65 Ser536 phosphorylation (p65; 15 h posttreatment, RSV MOI 1): robustly suppressed; nuclear translocation of p65 (p65; 15 h posttreatment, RSV MOI 1): robustly suppressed; p65 total protein level in the cell (p65): undetectable or minimal impact; Poly I:C-induced NF-κB activation (luciferase reporter) (NF-κB [7]): impacted
CCCN(CCC)c1ccc(NC(=O)c2cc(Cl)ccc2O)c(Cl)c1 [Compound 26]	significantly inhibited	dramatically suppressed	significantly inhibited	dramatically suppressed			able to inhibit			
O=C(Nc1ccc(N2CCOCC2)cc1Cl)c1cc(Cl)ccc1O [Compound 28, 5-Chloro-N-(2-chloro-4-morpholinophenyl)-2-hydroxybenzamide]	significantly inhibited	dramatically suppressed	significantly inhibited	dramatically suppressed	no suppression	no suppression	no suppression			
CS(=O)(=O)CCCn1c(Cn2c(=O)n(CC(F)(F)F)c3ccncc32)cc2cc(Cl)ccc21 [JNJ-53718678, reference compound]								did not affect	slightly decreased	
O=C(Nc1ccc([N+](=O)[O-])cc1Cl)c1cc(Cl)ccc1O [Niclosamide]										cell death (A549 cells): about 24%
